# Assay results from PubChem BioAssay AID623985 (Broad Institute, 2012).
# Target: PvdQ acylase (Pseudomonas aeruginosa)
# Assay: PvdQ acylase enzyme activity blockers – biochemical, fluorescence, plate reader, dry powder, set 2, dose response (AID 623985)
# Conditions: purified PvdQ, 4-MU laurate fluorescence, 60 min
# Outline: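 Test system: purified P. aeruginosa PvdQ / Quantity: PvdQ enzyme at 0.02 µM final / Buffer or medium: Tris pH 8.0, NaCl, TCEP buffer with Triton X-100 / Also added: 4-methylumbelliferone laurate substrate at 0.8 mM final / Incubation: 30 min enzyme–compound pre-incubation, then 60 min substrate reaction, room temperature / Detection: fluorescence, Ex 303–367 nm, Em 440–460 nm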
row,SMILES,AC50
1,Cc1ccc(C(C#N)c2ccccc2OC(F)(F)F)nc1C#N (stereo unspecified),328 nM
2,CCCC(C#N)c1ccc(Cl)cc1 (stereo unspecified),293 nM
3,N#Cc1cccc(C(C#N)c2ccccc2OC(F)(F)F)n1 (stereo unspecified),227 nM
4,CCCCC(C#N)c1ccc(Cl)cc1 (stereo unspecified),56.9 nM
5,CCCCC(C#N)c1ccc(F)cc1 (stereo unspecified),45.5 nM
6,CCCCC(C#N)c1ccc(Cl)cc1F (stereo unspecified),315 nM
7,N#CC(c1cccc(Cl)n1)c1ccc(Cl)cc1F (stereo unspecified),22.4 nM
8,N#CC(c1cccc(Cl)n1)c1ccc(Cl)cc1Cl (stereo unspecified),170 nM
9,N#Cc1cccc(C(C#N)c2ccc(Cl)cc2F)n1 (stereo unspecified),46.7 nM
10,CC(C)CC(C#N)c1ccc(Cl)cc1 (stereo unspecified),203 nM
11,N#Cc1ccc(C(C#N)c2ccc(Cl)cc2Cl)nc1 (stereo unspecified),1940 nM
12,N#CC(c1ccc(Cl)cc1Cl)c1ncccc1Cl (stereo unspecified),141 nM
13,N#CC(c1cccc(Cl)n1)c1ccccc1OC(F)(F)F (stereo unspecified),754 nM
14,N#Cc1cccc(C(C#N)c2ccc(Cl)cc2Cl)n1 (stereo unspecified),303 nM
15,N#CC(CC1CC1)c1ccc(Cl)cc1 (stereo unspecified),133 nM
16,CCCCC(C#N)c1ccc(Cl)cc1Cl (stereo unspecified),281 nM
17,N#CC(c1ccc(Cl)cc1)c1ncccc1Cl (stereo unspecified),< 3 nM

# Second part, the compound after the results:
row,AC50,SMILES
1,124 nM,COc1cccc(C(C#N)c2ccc(F)cc2)n1 (stereo unspecified)
2,4.16 nM,N#CC(c1ccc(Cl)cc1)c1cccc(C(F)(F)F)n1 (stereo unspecified)
3,< 3 nM,N#CC(c1cccc(C(F)(F)F)n1)c1ccc(Cl)cc1F (stereo unspecified)
4,162 nM,Cc1cccc(C(C#N)c2ccc(Cl)cc2)n1 (stereo unspecified)
5,17.9 nM,N#CC(c1ccc(Cl)cc1)c1cccc(Cl)n1 (stereo unspecified)
6,597 nM,N#CC(c1ccc(C(F)(F)F)c(Cl)n1)c1ccccc1OC(F)(F)F (stereo unspecified)
7,5.02 nM,N#CC(c1ccc(F)cc1)c1cccc(C(F)(F)F)n1 (stereo unspecified)
8,171 nM,N#CC(c1ccc(Cl)cc1)c1ccc(C(F)(F)F)cn1 (stereo unspecified)
9,484 nM,N#CC(c1ccc(C(F)(F)F)c(Cl)n1)c1ccc(Cl)cc1F (stereo unspecified)
10,2950 nM,N#CC(c1ccc(C(F)(F)F)cc1)c1ccc(C(F)(F)F)c(Cl)n1 (stereo unspecified)
11,376 nM,N#CC(c1cccc(C(F)(F)F)n1)c1ccccc1OC(F)(F)F (stereo unspecified)
12,548 nM,N#CC(c1ccc(F)cc1)c1ccc(C(F)(F)F)c(Cl)n1 (stereo unspecified)
13,27 nM,N#CC(c1ccc(C(F)(F)F)cc1)c1cccc(C(F)(F)F)n1 (stereo unspecified)
14,69.7 nM,Cc1ccc(C(C#N)c2ccc(Cl)cc2)nc1C#N (stereo unspecified)
15,2440 nM,N#CC(c1ccc(C(F)(F)F)c(Cl)n1)c1ccc(Cl)cc1Cl (stereo unspecified)
16,1230 nM,CC(C#N)(c1ccc(Cl)cc1)c1ccc(C(F)(F)F)cn1 (stereo unspecified)
17,96.6 nM,Cc1ccc(C(C#N)c2ccc(F)cc2)nc1C#N (stereo unspecified)
18,357 nM,N#CC(c1ccc(C(F)(F)F)cc1)c1cccc(Cl)n1 (stereo unspecified)
19,73.3 nM,N#CC(c1ccc(Cl)cc1)c1ccc(Cl)cn1 (stereo unspecified)
20,609 nM,N#CC(c1ccc(Cl)cc1)c1ccc(C(F)(F)F)c(Cl)n1 (stereo unspecified)
21,60.6 nM,N#Cc1cccc(C(C#N)c2ccc(Cl)cc2)n1 (stereo unspecified)
22,150 nM,Cc1ccc(C(C#N)c2ccc(Cl)cc2)nc1 (stereo unspecified)
23,1310 nM,N#Cc1ccc(C(C#N)c2ccc(Cl)cc2)nc1 (stereo unspecified)
24,1590 nM,CCCCC(C#N)c1ccc(C(F)(F)F)cc1 (stereo unspecified)
